From publication PMC10270725 (Journal of medicinal chemistry, 2023)

Experiments:
[1] = tested on: TEAD transcription (pan-TEAD response element luciferase reporter) in NCI-H226 cells; experiment: TEAD gene reporter; assay type: cell-based
Procedure, shortened: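 NCI-H226 cells (RPMI1640, 10% FBS, 1% penicillin/streptomycin) were transduced with TEAD luciferase reporter lentivirus plus 8 μg/mL polybrene and puromycin-selected from day 3. Reporter cells were seeded at 1000 cells/well in 384-well plates and dosed with test compound for 3 days. One-Glo luciferase signal was normalized to CellTiter-Glo viability.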

[2] = target: His-TEAD1-YBD recombinant protein (Homo sapiens, UniProt P28347); experiment: TEAD1 TR-FRET biochemical assay; assay type: binding; conditions: fixed time point 5 h
His-TEAD1-YBD recombinant protein, sequence (P28347 209-424): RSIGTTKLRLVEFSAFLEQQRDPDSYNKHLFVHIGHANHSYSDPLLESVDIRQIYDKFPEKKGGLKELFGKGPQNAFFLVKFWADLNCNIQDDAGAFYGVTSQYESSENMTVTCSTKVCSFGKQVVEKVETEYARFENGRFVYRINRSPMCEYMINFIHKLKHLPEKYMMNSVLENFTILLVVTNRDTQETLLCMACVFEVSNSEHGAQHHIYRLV
Procedure, shortened: (§1)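 100 nM His-TEAD-YBD was pretreated with test compound for 5 h. Then 800 nM FAM-labeled tracer built from a reversible pan-TEAD inhibitor was added, with anti-6His Tb cryptate antibody (50 ng/mL final). TR-FRET was read at 490/520 nm. IC50 is mean ± SEM of two experiments, each with three biological replicates.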

[3] = target: His-TEAD2-YBD recombinant protein (Homo sapiens, UniProt Q15562); experiment: TEAD2 TR-FRET biochemical assay; assay type: binding; conditions: fixed time point 5 h
His-TEAD2-YBD recombinant protein, sequence (Q15562 217-447 limits assumed): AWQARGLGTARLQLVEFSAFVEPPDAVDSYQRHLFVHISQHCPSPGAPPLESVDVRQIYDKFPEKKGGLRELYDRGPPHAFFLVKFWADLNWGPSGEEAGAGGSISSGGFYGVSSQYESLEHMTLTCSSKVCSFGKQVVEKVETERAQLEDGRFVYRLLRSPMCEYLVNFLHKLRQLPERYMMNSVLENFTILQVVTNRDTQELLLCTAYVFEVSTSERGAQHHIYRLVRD
Procedure, shortened: as §1

[4] = target: His-TEAD3-YBD recombinant protein (Homo sapiens, UniProt Q99594); experiment: TEAD3 TR-FRET biochemical assay; assay type: binding; conditions: fixed time point 5 h
His-TEAD3-YBD recombinant protein, sequence (Q99594 219-435 limits assumed): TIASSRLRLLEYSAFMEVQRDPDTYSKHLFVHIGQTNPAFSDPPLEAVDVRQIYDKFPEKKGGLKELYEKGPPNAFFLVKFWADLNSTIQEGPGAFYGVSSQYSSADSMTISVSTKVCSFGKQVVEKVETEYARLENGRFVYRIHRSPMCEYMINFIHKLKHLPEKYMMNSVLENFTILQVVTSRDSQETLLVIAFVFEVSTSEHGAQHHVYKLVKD
Procedure, shortened: as §1

[5] = target: His-TEAD4-YBD recombinant protein (Homo sapiens, UniProt Q15561); experiment: TEAD4 TR-FRET biochemical assay; assay type: binding; conditions: fixed time point 5 h
His-TEAD4-YBD recombinant protein, sequence (Q15561 217-434 limits assumed): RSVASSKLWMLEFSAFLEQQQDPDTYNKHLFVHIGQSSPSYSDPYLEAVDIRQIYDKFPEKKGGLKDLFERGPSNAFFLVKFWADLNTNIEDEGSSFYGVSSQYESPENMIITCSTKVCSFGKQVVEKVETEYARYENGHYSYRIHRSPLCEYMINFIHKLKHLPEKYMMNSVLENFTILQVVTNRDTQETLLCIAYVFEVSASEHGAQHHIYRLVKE
Procedure, shortened: as §1

[6] = tested on: NF2-sufficient NCI-H28 mesothelioma cells; experiment: Proliferation assay in NCI-H28 cells; assay type: cell-based
[7] = target: recombinant TEAD1-YBD protein (Homo sapiens, UniProt P28347); experiment: Intact mass spectrometry analysis of covalent labeling; assay type: binding; conditions: 10-fold molar excess of compound, 1 h at rt
recombinant TEAD1-YBD protein, sequence (P28347 209-424): as the sequence (P28347 209-424) above
Procedure, shortened: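 TEAD1-YBD (residues 209−424, N-terminal 6×His) was expressed in Rosetta(DE3) pLysS and purified on cobalt resin, then by gel filtration. Protein was incubated with DMSO or test compound for 1 h at rt. It was desalted 4 min in 0.2 M acetic acid on a POROS 50R2 column and eluted with a 1-min 0–100% acetonitrile gradient in 0.2 M acetic acid. Analysis was electrospray (4.5 kV) ion-trap MS.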

| Compound | TEAD1 TR-FRET IC50 [2] | TEAD2 TR-FRET IC50 [3] | TEAD3 TR-FRET IC50 [4] | TEAD4 TR-FRET IC50 [5] | effect on proliferation of NCI-H28 cells [6] | further results |
| --- | --- | --- | --- | --- | --- | --- |
| 1-(trans-4-(5-Fluoropyrimidin-2-ylamino)-3-(4-(trifluoromethyl)-benzyloxy)piperidin-1-yl)prop-2-en-1-one [Compound 16] | – | – | – | – | – | IC50 ([1]; read-out: IC50 in the reporter gene assay (TEAD transcription), NCI-H226 reporter cells, 3 day treatment, mean ± SEM): 0.171 ± 0.088 µM |
| C=CC(=O)N1C[C@@H](n2cc(-c3cccnc3)nn2)[C@H](OCc2ccc(C(F)(F)F)cc2)C1 (relative stereo) [Compound 1, 1-(trans-3-(4-(Pyridin-3-yl)-1H-1,2,3-triazol-1-yl)-4-((4-(trifluoromethyl)benzyl)oxy)pyrrolidin-1-yl)prop-2-en-1-one] | low nanomolar | low nanomolar | low nanomolar | low nanomolar | – | EC50 ([1]; Homo sapiens, NCI-H226, 72 h, read-out: EC50 in the TEAD reporter assay): 0.106 ± 0.03 µM |
| C=CC(=O)N1C[C@@H](Nc2ncccn2)[C@H](OCc2ccc(C(F)(F)F)cc2)C1 (relative stereo) [Compound 14, 1-(trans-3-(Pyrimidin-2-ylamino)-4-((4-(trifluoromethyl)benzyl)-oxy)pyrrolidin-1-yl)prop-2-en-1-one] | – | – | – | – | limited effect | – |
| CN(C)C/C=C/C(=O)N1C[C@@H](n2cc(-c3cccnc3)nn2)[C@H](OCc2ccc(C(F)(F)F)cc2)C1 [Compound 19, (E)-4-(Dimethylamino)-1-((3R,4R)-3-(4-(pyridin-3-yl)-1H-1,2,3-triazol-1-yl)-4-(4-(trifluoromethyl)benzyloxy)pyrrolidin-1-yl)but-2-en-1-one] | inactive | inactive | inactive | inactive | – | IC50 in the reporter gene assay (TEAD transcription) ([1]; NCI-H226 reporter cells, 3 day treatment, mean ± SEM): did not inhibit |
| C=C(F)C(=O)N1C[C@@H](Nc2ncccn2)[C@H](OCc2ccc(C(F)(F)F)cc2)C1 [Compound 22, 2-Fluoro-1-((3R,4R)-3-(pyrimidin-2-ylamino)-4-((4-(trifluoromethyl)benzyl)oxy)pyrrolidin-1-yl)prop-2-en-1-one] | – | – | – | – | limited effect | covalent complex formation with TEAD1-YBD (intact mass shift) [7]: mass shift consistent with compound 22 |
